Test results as given in ChEMBL document CHEMBL4196174, “Discovery of Indole Derivatives as Novel and Potent Dengue Virus Inhibitors” (J Med Chem, 2018).
In brackets after ≈: the same amount, converted by molar mass.

Tests used:
[1] = (§1) Cytotoxicity against African green monkey Vero cells assessed as cell growth inhibition after 4 days by MTS/PMS method; format: cell-based; conditions: chlorocebus sabaeus, Vero cells
Procedure, shortened: (§2)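 Cytotoxicity run as in the yield assay, but without virus. Vero cells (5×10^4/well) were exposed to 3- or 5-fold serial dilutions in MEM with 2% FBS. Viability was read by the MTS/PMS colorimetric method. CC50 was derived by logarithmic interpolation.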

dengue virus type 2 = assay: Antiviral activity against Dengue virus 2 Rega infected in African green monkey Vero cells assessed as reduction in viral yield after 4 days by qRT-PCR analysis; format: functional, organism-based
Procedure, shortened: (§3)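 Virus yield reduction in Vero cells (seeded 5×10^4/well). Next day infected with DENV (MOI 0.01) in assay medium (MEM, 2% FBS, 0.075% bicarbonate, 2 mM L-glutamine). After 1 h, input virus was removed and cells rinsed 3 times. Medium with 3- or 5-fold compound serial dilutions was then added. Incubation was 4 days (DENV-2, DENV-4) or 7 days (DENV-1, DENV-3). Supernatant viral RNA was measured by RT-qPCR, and EC50 obtained by logarithmic interpolation.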

[2] = Drug metabolism in rat liver microsomes after 15 mins; format: ADME, microsome; conditions: for metabolised at 0.25 h: liver microsomes, read-out: Drug metabolism
Procedure, shortened: (§4)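 Percentage of compound metabolized after 15 min incubation with human or rat liver microsomes.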

[3] = Drug metabolism in human liver microsomes after 15 mins; format: ADME, microsome; conditions: for metabolised at 0.25 h: liver microsomes, read-out: Drug metabolism; procedure, shortened: as §4
[4] = Solubility of the compound in DMSO solution at pH 7.4; format: physicochemical
Procedure, shortened: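 Solubility measured at pH 7.4, starting from a DMSO solution.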

Vero = assay: as §1; format: cell-based; conditions: chlorocebus sabaeus, vero, 96 h; procedure, shortened: as §2
Salmonella typhimurium [5] = assay: Mutagenicity in Salmonella typhimurium in absence of human liver S9 fraction by Ames test; format: toxicity, organism-based; conditions: salmonella enterica subsp. enterica serovar typhimurium
dengue virus type 4 = assay: Antiviral activity against Dengue virus 4 DAKHD34460 infected in African green monkey Vero cells assessed as reduction in viral yield after 4 days by qRT-PCR analysis; format: functional, organism-based; conditions: 96 h; procedure, shortened: as §3
Salmonella typhimurium [6] = assay: Mutagenicity in Salmonella typhimurium in presence of human liver S9 fraction by Ames test; format: toxicity, organism-based; conditions: salmonella enterica subsp. enterica serovar typhimurium
dengue virus type 1 = assay: Antiviral activity against Dengue virus 1 Djibouti D1/H/IMTSSA/98/606 infected in African green monkey Vero cells assessed as reduction in viral yield after 7 days by qRT-PCR analysis; format: functional, organism-based; conditions: Djibouti D1/H/IMTSSA/98/606, Vero, 168 h; procedure, shortened: as §3
dengue virus type 3 = assay: Antiviral activity against Dengue virus 3 H87 infected in African green monkey Vero cells assessed as reduction in viral yield after 7 days by qRT-PCR analysis; format: functional, organism-based; conditions: 168 h; procedure, shortened: as §3

| Structure (SMILES) | CC50 at 96 h [1] [µM] | EC50 (dengue virus type 2; Dengue virus, Rega, Vero, 96 h) [µM] | other results |
| --- | --- | --- | --- |
| COc1cccc(NC(C(=O)c2c[nH]c3ccccc23)c2ccccc2)n1 (configuration not stated) | 16 | 0.288 | – |
| COc1cccc(NC(C(=O)c2c[nH]c3ccccc23)c2cnccn2)c1 (configuration not stated) | 65 | 0.837 | – |
| N#Cc1cccc(NC(C(=O)c2c[nH]c3ccccc23)c2ccccc2)c1 (configuration not stated) | 14 | 2.1 | – |
| COc1cc(NC(C(=O)c2c[nH]c3cccc(CCCO)c23)c2ccccc2)cc(OC)c1 (configuration not stated) | 55 | 1.4 | – |
| COc1cccc(NC(C(=O)c2c[nH]c3ccccc23)c2ccc(F)cc2)c1 (configuration not stated) | 14 | 0.025 | – |
| COc1cccc(NC(C(=O)c2c[nH]c3ccccc23)c2ccc(C)nc2)c1 (configuration not stated) | 73 | 0.073 | – |
| O=C(c1c[nH]c2ccccc12)C(Nc1ccc2[nH]c(=O)oc2c1)c1ccccc1 (configuration not stated) | 15 | 6.1 | – |
| COc1cccc(NC(C(=O)c2c[nH]c3ccccc23)c2ccncc2)c1 (configuration not stated) | 16 | 0.138 | – |
| O=C(c1c[nH]c2ccccc12)C(Nc1cc(F)cc(F)c1)c1ccccc1 (configuration not stated) | 23 | 1.7 | – |
| COc1cc(NC(C(=O)c2c[nH]c3ccccc23)c2ccccc2)cc(OCCCO)c1 (configuration not stated) | 50 | 0.085 | metabolised at 0.25 h [2]: 67%; metabolised at 0.25 h [3]: 8%; solubility ([4]; read-out: solubility): 30 µM (≈ 12.9 µg/mL) |
| COc1cccc(NC(C(=O)c2c[nH]c3ccccc23)c2ccc(S(C)(=O)=O)cc2)c1 (configuration not stated) | > 115 | 1.6 | – |
| COc1cc(CO)cc(NC(C(=O)c2c[nH]c3ccccc23)c2ccccc2)c1 (configuration not stated) | 71 | 0.065 | metabolised at 0.25 h [2]: 85%; metabolised at 0.25 h [3]: 18%; solubility ([4]; read-out: solubility): 50 µM (≈ 19.3 µg/mL) |
| COc1cc(NC(C(=O)c2c[nH]c3ccc(CCO)cc23)c2ccccc2)cc(OC)c1 (configuration not stated) | 56 | 0.181 | – |
| O=C(c1c[nH]c2ccccc12)C(Nc1cccnc1)c1ccccc1 (configuration not stated) | 54 | 5 | – |
| COc1cc(NC(C(=O)c2c[nH]c3cccc(CO)c23)c2ccccc2)cc(OC)c1 (configuration not stated) | 71 | 0.288 | – |
| COc1cccc(NC(C(=O)c2c[nH]c3ccccc23)c2ccc(C)cc2)c1 (configuration not stated) | 20 | 0.022 | – |
| COc1cccc(NC(C(=O)c2c[nH]c3c(C)cccc23)c2ccccc2)c1 (configuration not stated) | > 135 | 0.051 | – |
| COc1cc(NC(C(=O)c2c[nH]c3ccccc23)c2ccccc2)cc(OCCO)c1 (single isomer, unassigned; (-)) | – | – | CC50 (Vero): 77 µM; EC50 (dengue virus type 2; vero): 0.456 µM |
| COc1cccc(NC(C(=O)c2c[nH]c3cc(F)ccc23)c2ccccc2)c1 (configuration not stated) | 15 | 0.045 | – |
| COc1cc(NC(C(=O)c2c[nH]c3ccccc23)c2ccc(F)cc2)cc(OC)c1 (configuration not stated) | 13 | 0.004 | – |
| COc1cccc(NC(C(=O)c2c[nH]c3ccccc23)c2cccnc2)c1 (configuration not stated) | 71 | 0.138 | – |
| O=C(c1c[nH]c2ccccc12)C(NC1CCCC1)c1ccccc1 (configuration not stated) | 86 | 15 | – |
| COc1cccc(NC(C(=O)c2c[nH]c3ccc(F)cc23)c2ccccc2)c1 (configuration not stated) | 13 | 0.034 | – |
| CS(=O)(=O)c1cccc(NC(C(=O)c2c[nH]c3ccccc23)c2ccccc2)c1 (configuration not stated) | 65 | 6.5 | – |
| COc1ccnc(NC(C(=O)c2c[nH]c3ccccc23)c2ccccc2)c1 (configuration not stated) | 95 | 6.3 | – |
| COc1cc(F)cc(NC(C(=O)c2c[nH]c3ccccc23)c2ccccc2)c1 (configuration not stated) | 22 | 0.02 | – |
| COc1cccc(NC(C(=O)c2c[nH]c3cc(OC)ccc23)c2ccccc2)c1 (configuration not stated) | 13 | 0.043 | – |
| COc1cccc(NC(C(=O)c2c[nH]c3c(F)cccc23)c2ccccc2)c1 (configuration not stated) | 14 | 0.057 | – |

| Structure (SMILES) | CC50 at 96 h [1] [µM] | EC50 (dengue virus type 2; Dengue virus, Rega, Vero, 96 h) [µM] | other results |
| --- | --- | --- | --- |
| COc1cncc(NC(C(=O)c2c[nH]c3ccccc23)c2ccccc2)n1 (configuration not stated) | 68 | 0.484 | – |
| COc1cccc(NC(C(=O)c2c[nH]c3ccccc23)c2ccccc2C)c1 (configuration not stated) | 14 | 0.096 | – |
| COc1cccc(NC(C(=O)c2c[nH]c3cccc(Cl)c23)c2ccccc2)c1 (configuration not stated) | 18 | 0.024 | – |
| COc1cccc(NC(C(=O)c2c[nH]c3ccccc23)c2cccc(C)c2)c1 (configuration not stated) | 20 | 0.269 | – |
| O=C(c1c[nH]c2ccccc12)C(Nc1cccc(OC(F)(F)F)c1)c1ccccc1 (configuration not stated) | 5 | 0.926 | – |
| COc1cccc(NC(C(=O)c2c[nH]c3ccccc23)c2ccc3nccnc3c2)c1 (configuration not stated) | 19 | 1.2 | – |
| COc1cccc(NC(C(=O)c2c[nH]c3ccccc23)c2cc3ccccn3n2)c1 (configuration not stated) | 26 | 0.028 | – |
| COc1cccc(NC(C(=O)c2c[nH]c3ccccc23)c2ccsc2)c1 (configuration not stated) | 15 | 0.134 | – |
| COc1cc(NC(C(=O)c2c[nH]c3ccccc23)c2ccccc2)cc(OCCO)c1 (racemic) | – | – | CC50 (Vero): 47 µM; Drug metabolism ([2]; microsomes, 0.25 h): 37%; EC50 (dengue virus type 2; vero): 0.059 µM; Drug metabolism ([3]; microsomes, 0.25 h): 13%; solubility [4]: 60 µM (≈ 25 µg/mL) |
| COc1ccc(OC)c(NC(C(=O)c2c[nH]c3ccccc23)c2ccccc2)c1 (configuration not stated) | 15 | 2.5 | – |
| COc1cc(NC(C(=O)c2c[nH]c3ccc(F)cc23)c2ccccc2)cc(OC)c1 (configuration not stated) | 13 | 0.007 | Activity (Salmonella typhimurium [5]): Non-Toxic; EC50 (dengue virus type 4): 4.8 µM; Activity (Salmonella typhimurium [6]): Non-Toxic; EC50 (dengue virus type 1): 0.247 µM; EC50 (dengue virus type 3): 0.68 µM |
| CCOc1cc(NC(C(=O)c2c[nH]c3ccccc23)c2ccccc2)cc(OC)c1 (configuration not stated) | 13 | 0.018 | – |
| COc1cc(NC(C(=O)c2c[nH]c3ccc(CO)cc23)c2ccccc2)cc(OC)c1 (configuration not stated) | 65 | 0.106 | – |
| COc1cccc(NC(C(=O)c2c[nH]c3ccccc23)c2ccc(C#N)cc2)c1 (configuration not stated) | 14 | 0.041 | – |
| COc1cccc(NC(C(=O)c2c[nH]c3cccc(F)c23)c2ccccc2)c1 (configuration not stated) | 21 | 0.122 | – |
| COc1cccc(NC(C(=O)c2c[nH]c3ccccc23)c2ccco2)c1 (configuration not stated) | 16 | 0.297 | – |
| COc1cc(NC(C(=O)c2c[nH]c3ccccc23)c2ccccc2)cc(OCCN(C)C)c1 (configuration not stated) | 13 | 1.7 | – |
| COc1cc(NC(C(=O)c2c[nH]c3ccccc23)c2cccnc2)cc(OC)c1 (configuration not stated) | 69 | 0.015 | EC50 (dengue virus type 4): 2.5 µM; EC50 (dengue virus type 1): 0.173 µM; EC50 (dengue virus type 3): 0.31 µM |
| COc1cccc(NC(C(=O)c2c[nH]c3ccccc23)c2cc(C)on2)c1 (configuration not stated) | 50 | 0.59 | – |
| COc1cc(NC(C(=O)c2c[nH]c3c(CCS(C)(=O)=O)cccc23)c2ccccc2)cc(OC)c1 (configuration not stated) | > 102 | 0.406 | – |
| COc1cccc(NC(C(=O)c2c[nH]c3ccccc23)c2cncnc2)c1 (configuration not stated) | 100 | 0.391 | – |
| COc1cccc(NC(C(=O)c2c[nH]c3ccccc23)c2ccccc2)c1 (configuration not stated) | 18 | 0.073 | Activity (Salmonella typhimurium [5]): Non-Toxic; Activity (Salmonella typhimurium [6]): Non-Toxic |
| COc1cc(NC(C(=O)c2c[nH]c3ccccc23)c2ccc(F)cc2)cc(OCCO)c1 (configuration not stated) | 46 | 0.013 | metabolised at 0.25 h [2]: 23%; metabolised at 0.25 h [3]: 7%; solubility ([4]; read-out: solubility): 27 µM (≈ 11.7 µg/mL) |
| O=C(c1c[nH]c2ccccc12)C(Nc1cccc(F)c1)c1ccccc1 (configuration not stated) | 12 | 2.4 | – |
| COc1cccc(NC(C(=O)c2c[nH]c3cc(Cl)ccc23)c2ccccc2)c1 (configuration not stated) | 13 | 0.013 | – |
| COc1cccc(NC(C(=O)c2c[nH]c3ccccc23)c2ccccc2)c1OC (configuration not stated) | > 129 | 4.2 | – |
| COc1nc(NC(C(=O)c2c[nH]c3ccccc23)c2ccccc2)ns1 (configuration not stated) | 90 | 3.3 | – |
